Assay results: ChEMBL document CHEMBL3792298, “Design, synthesis and in vitro evaluation studies of sulfonyl-amino-acetamides as small molecule BACE-1 inhibitors” (Bioorg Med Chem, 2016)

These molecules were tested against T1, Beta-secretase 1 (Homo sapiens, UniProt P56817) (assay: Inhibition of human BACE1 expressed in recombinant baculovirus-infected insect cells using rhodamine conjugated APP-based EVNLDAEFK as substrate at 10 uM after 60 mins by FRET analysis).
T1 sequence (P56817 whole entry): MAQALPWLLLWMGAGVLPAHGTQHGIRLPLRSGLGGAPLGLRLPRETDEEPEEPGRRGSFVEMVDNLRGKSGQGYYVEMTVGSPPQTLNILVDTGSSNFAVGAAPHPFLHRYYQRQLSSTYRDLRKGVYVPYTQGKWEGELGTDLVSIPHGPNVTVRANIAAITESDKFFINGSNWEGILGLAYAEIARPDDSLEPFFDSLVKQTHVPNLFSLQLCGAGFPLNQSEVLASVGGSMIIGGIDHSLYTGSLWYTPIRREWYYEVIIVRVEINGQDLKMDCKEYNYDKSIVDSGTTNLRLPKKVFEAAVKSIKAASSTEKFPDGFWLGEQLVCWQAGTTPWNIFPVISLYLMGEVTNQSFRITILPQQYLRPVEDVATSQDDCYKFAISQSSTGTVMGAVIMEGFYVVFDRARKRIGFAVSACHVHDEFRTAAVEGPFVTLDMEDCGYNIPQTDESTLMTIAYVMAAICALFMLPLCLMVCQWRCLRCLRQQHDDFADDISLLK
In short: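 Commercial BACE-1 FRET kit run per supplier protocol, with 3X BACE-1 enzyme (1U/ml) in 50mM sodium acetate buffer, pH 4.5. Compounds were made as 10mM DMSO stocks and diluted in buffer to a final 10µM. After 60 min incubation, fluorescence was read with excitation at 545 nm. Percent inhibition is given as mean ± S.D. of triplicate independent experiments.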
An inhibition of 28.4% was found for COc1ccc(S(=O)(=O)NCC(=O)Nc2ccc(C)cc2C)cc1 in this work.
An inhibition of 17.5% was found for O=C(CNS(=O)(=O)c1ccccc1[N+](=O)[O-])Nc1cccc(Cl)c1 in this work.
An inhibition of 18.5% was found for Cc1ccccc1S(=O)(=O)NCC(=O)Nc1ccccc1 in this work.
An inhibition of 37.1% was found for CC(=O)Nc1ccc(S(=O)(=O)NCC(=O)Nc2ccc(Cl)cc2)cc1 in this work.
An inhibition of 9.49% was found for Cc1ccc(NC(=O)CNS(=O)(=O)c2ccc([N+](=O)[O-])cc2)c(C)c1 in this work.
An inhibition of 18.5% was found for O=C(CNS(=O)(=O)c1ccccc1[N+](=O)[O-])Nc1ccc(Cl)cc1 in this work.
An inhibition of 42.1% was found for O=C(CNS(=O)(=O)c1cccc([N+](=O)[O-])c1)Nc1cccc(Cl)c1 in this work.
An inhibition of 25.3% was found for Cc1ccc(S(=O)(=O)NCC(=O)Nc2ccc(Cl)cc2)cc1 in this work.
An inhibition of 21.6% was found for Cc1ccc(NC(=O)CNS(=O)(=O)c2ccccc2[N+](=O)[O-])c(C)c1 in this work.
An inhibition of 35% was found for Cc1ccc(S(=O)(=O)NCC(=O)Nc2ccc(C)cc2C)cc1 in this work.
An inhibition of 14.9% was found for O=C(CNS(=O)(=O)c1ccccc1[N+](=O)[O-])Nc1ccccc1 in this work.
An inhibition of 41% was found for Cc1ccc(NC(=O)CNS(=O)(=O)c2cccc([N+](=O)[O-])c2)c(C)c1 in this work.
An inhibition of 8.72% was found for O=C(CNS(=O)(=O)c1ccccc1)Nc1ccccc1 in this work.
An inhibition of 61.9% was found for CC(=O)Nc1ccc(S(=O)(=O)NCC(=O)Nc2ccc(C)cc2C)cc1 in this work.
An inhibition of 5.03% was found for O=C(CNS(=O)(=O)c1ccc([N+](=O)[O-])cc1)Nc1ccccc1 in this work.
An inhibition of 52.9% was found for CC(=O)Nc1ccc(S(=O)(=O)NCC(=O)Nc2cccc(Cl)c2)cc1 in this work.
An inhibition of 17% was found for O=C(CNS(=O)(=O)c1ccc([N+](=O)[O-])cc1)Nc1cccc(Cl)c1 in this work.
An inhibition of 9.89% was found for O=C(CNS(=O)(=O)c1ccc([N+](=O)[O-])cc1)Nc1ccc(Cl)cc1 in this work.
An inhibition of 34.8% was found for O=C(CNS(=O)(=O)c1ccc(Cl)cc1)Nc1ccc(Cl)cc1 in this work.
An inhibition of 28.9% was found for CC(=O)Nc1ccc(S(=O)(=O)NCC(=O)Nc2ccccc2)cc1 in this work.
An inhibition of 48.6% was found for O=C(CNS(=O)(=O)c1ccc(Cl)cc1)Nc1cccc(Cl)c1 in this work.
An inhibition of 38.3% was found for COc1ccc(S(=O)(=O)NCC(=O)Nc2cccc(Cl)c2)cc1 in this work.
An inhibition of 31.8% was found for Cc1ccc(S(=O)(=O)NCC(=O)Nc2cccc(Cl)c2)cc1 in this work.
An inhibition of 28.6% was found for COc1ccc(S(=O)(=O)NCC(=O)Nc2ccccc2)cc1 in this work.
An inhibition of 21.9% was found for Cc1ccc(S(=O)(=O)NCC(=O)Nc2ccccc2)cc1 in this work.
An inhibition of 5.09% was found for O=C(CNS(=O)(=O)c1ccccc1)Nc1ccc(Cl)cc1 in this work.
An inhibition of 5.38% was found for Cc1ccc(NC(=O)CNS(=O)(=O)c2ccccc2)c(C)c1 in this work.
An inhibition of 29.5% was found for O=C(CNS(=O)(=O)c1cccc([N+](=O)[O-])c1)Nc1ccc(Cl)cc1 in this work.
An inhibition of 35.9% was found for Cc1ccc(NC(=O)CNS(=O)(=O)c2ccc(Cl)cc2)c(C)c1 in this work.
An inhibition of 4.83% was found for O=C(CNS(=O)(=O)c1ccccc1)Nc1cccc(Cl)c1 in this work.
An inhibition of 35.1% was found for COc1ccc(S(=O)(=O)NCC(=O)Nc2ccc(Cl)cc2)cc1 in this work.
An inhibition of 22.8% was found for O=C(CNS(=O)(=O)c1ccc(Cl)cc1)Nc1ccccc1 in this work.
An inhibition of 42% was found for O=C(CNS(=O)(=O)c1cccc([N+](=O)[O-])c1)Nc1ccccc1 in this work.

The molecules below were run against T1, Beta-secretase 1 (assay: Inhibition of human BACE1 expressed in recombinant baculovirus-infected insect cells using rhodamine conjugated APP-based EVNLDAEFK as substrate after 60 mins by FRET analysis).
In short: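 FRET cleavage assay from a commercial BACE-1 kit, following supplier protocol. It used 3X BACE-1 enzyme (1U/ml) in 50mM sodium acetate buffer, pH 4.5. Test compounds were prepared as 10mM DMSO stocks and diluted with buffer. After 60 min incubation, fluorescence was read at 545 nm excitation.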
An IC50 of 7.9 µM was found for CC(=O)Nc1ccc(S(=O)(=O)NCC(=O)Nc2ccc(C)cc2C)cc1 in this work.
